Measurements pooled from the literature.
Target: Calcium/calmodulin-dependent protein kinase type 1G (CAMK1G, Homo sapiens, UniProt Q96NX5)

c1cncc(-c2cccc(Nc3nccc(NC4CCCCC4)n3)c2)c1
remaining binding (binding, competition with immobilised ligand; 10 µM): 81%

COc1ccnn2ncc(-c3ccnc(N(C)C)n3)c12
remaining binding (binding; 1 µM): 100%

O=C(NCCCN1CCOCC1)c1ccc(Nc2ncc(Cl)c(-c3ccc(Cl)s3)n2)cc1
remaining binding (binding, competition with immobilised ligand; 1 µM): 74%

N[C@H]1CCN(c2nccc(-c3cnn4ncccc34)n2)C1
remaining binding (binding, competition with immobilised ligand; 1 µM): 93%

O=C(Nc1c[nH]nc1C(=O)NC1CCNCC1)c1cc(F)cc(F)c1
remaining binding (binding, competition with immobilised ligand; 1 µM): 83%

O=C(c1ccc(Nc2nccc(-c3cc4ccccc4s3)n2)cc1)N1CCC(N2CCCC2)CC1
remaining binding (binding, competition with immobilised ligand; 1 µM): 72%

FC(F)(F)Oc1cccc(-c2cnc3ccc(-c4ccncc4)nn23)c1
remaining binding (cell-free assay, competition with immobilised ligand; 5 µM): 73%

CC(=O)N1CCC(c2ccc(C(=O)NC(=N)N)cc2C(F)(F)F)CC1
remaining binding (cell-free assay, competition with immobilised ligand; 1 µM): 100%

CN(C)c1nccc(-c2cnc3ncccn23)n1
remaining binding (binding; 1 µM): 100%

Cn1nc(C(=O)NCc2ccc(C(=O)O)cc2)cc1-c1ccc2[nH]ccc2c1
remaining binding (cell-free assay, competition with immobilised ligand; 0.1 µM): 89%

C[C@H]1CCN(c2nccc(-c3cnn4ncccc34)n2)C1
remaining binding (binding; 1 µM): 97%

CCC(=N\O)/C(C)=C/c1ccc(F)cc1
remaining binding (cell-free assay, competition with immobilised ligand; 1 µM): 97%

COc1ncc2cc3ccccc3nc2c1C#N
remaining binding (cell-free assay, competition with immobilised ligand; 5 µM): 89%

Nc1ncc2c(n1)-c1c([nH]c3ccc(C#CC4CC4)cc13)CCCC2
remaining binding (binding, competition with immobilised ligand; 1 µM): 87%

CCN1CCN(Cc2ccc(C(=O)Nc3ccc(C)c(Oc4ccc5c(c4)CC(=O)N5)c3)cc2C(F)(F)F)CC1
remaining binding (binding, competition with immobilised ligand; 1 µM): 94%

O=C(N1CCS(=O)(=O)CC1)N1C[C@H](c2ccc(OC(F)(F)F)cc2)C[C@H](c2nc(C3CC3)no2)C1
remaining binding (cell-free assay, competition with immobilised ligand; 1 µM): 100%

CN(C)c1nccc(-c2cnn3ncccc23)n1
remaining binding (binding, competition with immobilised ligand; 1 µM): 92%

Cc1cnc(Nc2ccc(C(=O)N3CCC(N4CCCC4)CC3)cc2)nc1-c1cc2ccccc2s1
remaining binding (binding, competition with immobilised ligand; 1 µM): 68%

CNCc1ccccc1-c1csc([C@H](C)Nc2nc(C)nc3cc(OC)c(OC)cc23)c1
remaining binding (cell-free assay, competition with immobilised ligand; 1 µM): 96%

CNC(=O)[C@@H]1CC[C@@H](n2c(-c3ccc4cnccc4c3)nc3ccc(C(=O)NCc4cccc(C(N)=O)c4)cc32)C1
remaining binding (binding, competition with immobilised ligand; 1 µM): 98%

c1cnn2ncc(-c3ccnc(N4CCC45COC5)n3)c2c1
remaining binding (binding; 1 µM): 100%

C[C@@]1(Cc2ccc(C#N)cc2)C(=O)N(c2cc(Cl)cc(Cl)c2)c2ncc(C(=O)NC3(c4nc(C5CCC5)no4)CC3)n21
remaining binding (cell-free assay, competition with immobilised ligand; 1 µM): 100%
